Measurements reported in paper PMC2843764 (Bioorganic & medicinal chemistry letters, 2010).
Blank lines part the entries; values can stand above or below the compound they belong to.

Key:
RBBP9 [1] = molecular target: T1, RBBP9 (Homo sapiens, UniProt O75884); experiment: reversibility of RBBP9 inhibition by gel filtration, FP-Rh labeling; type: biochemical; conditions: inhibitor 100 µM
Method in brief: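 One half was reacted directly with FP-Rh. The other half was gel-filtered, then reacted with FP-Rh. Probe labelling was compared between the two halves.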

translation (ribosome) = conditions: in vitro ref 15; cited from earlier work
α2-adrenergic receptors = conditions: cited from earlier work
RBBP9 [2] = molecular target: T1, RBBP9; conditions: ~20,000 compound fluopol-ABPP screen ref 5; cited from earlier work
[3] = system: serine hydrolases of the mouse brain membrane proteome; type: biochemical; conditions: mouse brain membrane proteome doped with RBBP9, FP-Rh probe, up to 200 µM
Method in brief: (§1)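 Gel-based competitive ABPP. Two proteomes were used: the soluble fraction of RBBP9-transfected HEK 293T cells, and mouse brain membrane fraction doped with recombinant RBBP9. Each was preincubated 30 minutes with test compound (HEK: 20 and 200 µM; brain: a concentration series or 200 µM), then given FP-Rh (1 µM). Reactions were quenched after 10 minutes, run on SDS-PAGE and quantified by in-gel fluorescence scanning.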

RBBP9 [4] = molecular target: T1, RBBP9; experiment: LC-MS/MS identification of site of covalent labeling on RBBP9; conditions: trypsin digest, +138.00 Da modification
RBBP9 [5] = molecular target: T1, RBBP9; experiment: fluopol-ABPP screen for RBBP9 inhibition; type: biochemical; conditions: read-out: percent inhibition of RBBP9 in fluopol-ABPP confirmation screen
[6] = system: serine hydrolases of the HEK 293T soluble proteome; experiment: competitive ABPP with FP-Rh in RBBP9-transfected HEK 293T soluble proteome; type: biochemical; conditions: FP-Rh probe, 20 and 200 µM
Method in brief: as §1

[7] = molecular target: T2, glutathione transferase omega 1 (GSTO1) (Homo sapiens, UniProt P78417); experiment: PS-Rh labeling of GSTO1 in MDA-MB-231 proteome; type: biochemical; conditions: compounds 20 µM, PS-Rh 5 µM, 1 hour
T2 sequence (P78417 1-241): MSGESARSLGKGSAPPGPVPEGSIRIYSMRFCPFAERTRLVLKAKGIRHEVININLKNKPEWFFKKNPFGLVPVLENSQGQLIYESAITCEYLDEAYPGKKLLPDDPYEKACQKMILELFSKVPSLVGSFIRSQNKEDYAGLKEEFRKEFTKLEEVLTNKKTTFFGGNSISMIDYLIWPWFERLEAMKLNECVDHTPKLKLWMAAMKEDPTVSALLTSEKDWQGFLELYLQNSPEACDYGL
Method in brief: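 Gel-based competitive ABPP for thiol cross-reactivity. MDA-MB-231 proteome was treated with test compound (20 µM) and then labelled with the cysteine-reactive phenylsulfonate-rhodamine probe (5 µM, 1 hour). Labelled proteins were resolved on gel and read by fluorescence.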

purified RBBP9 = purified RBBP9 (Homo sapiens, UniProt O75884); experiment: gel-based competitive ABPP with purified RBBP9; type: biochemical; conditions: for RBBP9 inhibitory activity (in words): purified RBBP9, 20 µM
Sequence of purified RBBP9 (O75884 whole entry): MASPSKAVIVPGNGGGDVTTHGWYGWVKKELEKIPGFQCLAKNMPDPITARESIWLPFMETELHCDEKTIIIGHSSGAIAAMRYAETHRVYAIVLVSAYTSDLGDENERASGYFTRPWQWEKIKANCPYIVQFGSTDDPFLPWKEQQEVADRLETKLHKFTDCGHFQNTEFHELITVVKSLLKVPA

T1 sequence (O75884 whole entry): as above

reversibility of blockade of FP-rhodamine RBBP9 labeling (RBBP9 [1]): not reversed by gel filtration
Compound: C/C(=N\OC(=O)c1ccc(Cl)cc1)c1nccs1 [Compound 2]
selectivity for RBBP9 over other hydrolases [3]: highly selective for RBBP9
site of covalent adduct on RBBP9 (RBBP9 [4]): adduct only on the active site serine nucleophile (Ser75)

RBBP9 inhibitory activity (in words) (purified RBBP9): loss of RBBP9 inhibitory activity
Compound: C/C(=N\OC(=O)c1ccc([N+](=O)[O-])cc1)c1nccs1 [Compound 12]

fold lower IC50 than hit compound 2 (purified RBBP9; recombinant RBBP9): 3 fold
Compound: C/C(=N\OC(=O)C1CCCCC1)c1nccs1 [Compound 18]
selectivity for RBBP9 over other hydrolases [3]: did not inhibit any other hydrolases
selectivity for RBBP9 over other hydrolases [6]: selective for RBBP9

RBBP9 inhibitory activity (in words) (purified RBBP9): no detectable inhibitory activity
Compound: CC(=O)O/N=C(\C)c1nccs1 [Compound 19]

inhibition of PS-Rh labeling of GSTO1 [7]: no longer inhibited GSTO1
Compound: COc1ccc(C(=O)ON=C2C=C(C)C(=O)C(C)=C2)cc1 [Compound 21]
selectivity for RBBP9 over other hydrolases [3]: good selectivity for RBBP9

RBBP9 inhibitory activity (in words) (purified RBBP9): loss of RBBP9 inhibitory activity
Compound: COc1ccc(C(=O)O/N=C2/C=C(C)C(=O)C=C2C)cc1 [Compound 22]

Continued, compound first:

Compound: CC[C@H]1CN2CCc3cc(OC)c(OC)cc3[C@@H]2C[C@@H]1C[C@H]1NCCc2cc(OC)c(OC)cc21 [1 (emetine), emetine]
reversibility of blockade of FP-rhodamine RBBP9 labeling (RBBP9 [1]): reversible inhibitor
inhibition of translation (translation (ribosome)): inhibit translation in vitro
antagonism of α2-adrenergic receptors (α2-adrenergic receptors): antagonize of α2-adrenergic receptors
mode of RBBP9 inhibition (RBBP9 [2]): reversible inhibitor of RBBP9

Compound: COc1ccc(C(=O)O/N=C(\C)c2nccs2)cc1 [Compound 3]
selectivity for RBBP9 over other hydrolases [3]: highly selective for RBBP9

Compound: CC1=CC(=NOC(=O)/C=C/c2ccccc2)C=C(C)C1=O [Compound 4]
inhibition at 7.94 µM (RBBP9 [5]): ~80%
selectivity for RBBP9 over other hydrolases [6]: less selective for RBBP9
inhibition of PS-Rh labeling of GSTO1 [7]: potently inhibited

Compound: C/C(=N\OC(=O)c1ccc(-c2ccccc2)cc1)c1nccs1 [Compound 13]
RBBP9 inhibitory activity (in words) (purified RBBP9): completely ablating all inhibitory activity

Compound: C/C(=N\OC(=O)N1CCCCC1)c1nccs1 [Compound 20]
RBBP9 inhibitory activity (in words) (purified RBBP9): no inhibition of RBBP9

Compound: COc1ccc(C(=O)ON=C2C(C)=CC(=O)C=C2C)cc1 [Compound 23]
RBBP9 inhibitory activity (in words) (purified RBBP9): loss of RBBP9 inhibitory activity, an effect exacerbated

Compound: C/C(=N\OC(=O)/C=C/c1ccccc1)c1nccs1 [Compound 24]
RBBP9 inhibitory activity (in words) (purified RBBP9): significantly reduced activity against RBBP9
